Results on four compounds are retold here after ChEMBL document CHEMBL4043299, “Repurposing a Library of Human Cathepsin L Ligands: Identification of Macrocyclic Lactams as Potent Rhodesain and Trypanosoma brucei Inhibitors” (J Med Chem, 2018).

A short description of series [1]: Drug uptake in rat cerebrospinal fluid at 3 mg/kg administered via infusion over 30 mins. In kind it is ADME, organism-based. The settings on record: iv, read-out: Drug uptake. The procedure, abridged: (§1)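 Rats given 3 mg kg⁻¹ by infusion over 30 min, then sacrificed; plasma, brain and CSF concentrations measured; ratios to plasma derived; average of three independent measurements.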

Series [2] is described as follows: Drug uptake in rat brain at 3 mg/kg administered via infusion over 30 mins. The note with it: iv, read-out: Drug uptake. It counts as ADME, organism-based. In short, it runs like this:
as §1

The target in another series is T1, Cathepsin K (Homo sapiens, UniProt P43235).
T1 sequence (P43235 whole entry): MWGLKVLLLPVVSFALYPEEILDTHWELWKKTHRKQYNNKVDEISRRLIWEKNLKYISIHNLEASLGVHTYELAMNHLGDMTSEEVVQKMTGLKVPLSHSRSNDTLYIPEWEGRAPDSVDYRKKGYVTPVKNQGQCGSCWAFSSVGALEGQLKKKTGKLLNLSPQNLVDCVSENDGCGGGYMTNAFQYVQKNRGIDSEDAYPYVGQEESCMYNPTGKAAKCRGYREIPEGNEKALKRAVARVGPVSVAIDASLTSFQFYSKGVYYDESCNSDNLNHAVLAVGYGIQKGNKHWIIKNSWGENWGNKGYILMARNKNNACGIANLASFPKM
Nature of the series: Inhibition of human cathepsin K.

Series [3] is described as follows: Volume of distribution at steady state in C57BL/6J mouse administered via iv as bolus dose by LC-MS/MS analysis. It counts as ADME, organism-based. The note with it: in vivo, read-out: Vdss. The procedure, abridged: (§2)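 Male adult C57BL/6J mice, single i.v. bolus in N-methylpyrrolidinone/40% aqueous hydroxypropyl-γ-cyclodextrin (30/70); blood at 5, 15, 30 min, 1, 2, 4, 8 h; plasma by centrifugation, stored −20 °C; LC–MS/MS; non-compartmental analysis.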

A further series has as its target T2, Cathepsin L2 (Homo sapiens, UniProt O60911).
T2 sequence (O60911 whole entry): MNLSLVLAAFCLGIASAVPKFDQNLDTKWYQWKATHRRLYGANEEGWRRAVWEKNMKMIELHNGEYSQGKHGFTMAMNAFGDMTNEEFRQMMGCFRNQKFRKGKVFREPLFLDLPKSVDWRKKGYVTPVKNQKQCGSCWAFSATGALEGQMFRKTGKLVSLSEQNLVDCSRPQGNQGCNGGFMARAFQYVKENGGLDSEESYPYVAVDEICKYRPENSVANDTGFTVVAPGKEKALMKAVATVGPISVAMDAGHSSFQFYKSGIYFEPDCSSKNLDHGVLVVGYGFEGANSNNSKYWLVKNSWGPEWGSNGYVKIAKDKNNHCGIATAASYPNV
As to the kind of experiment: Inhibition of human cathepsin V.

The subject of series [4] is Trypanosoma brucei rhodesiense. Nature of the series: Antitrypanosomal activity against bloodstream form of Trypanosoma brucei rhodesiense STIB 900 assessed as parasite growth inhibition incubated for 24 to 48 hrs followed by 72 hrs recovery by Alamar blue assay. In kind it is functional.
A further series has as its target Cathepsin S (Homo sapiens, UniProt P25774). As to the kind of experiment: Inhibition of human cathepsin S.
Series [5] in a line: Drug uptake in bloodstream form of Trypanosoma brucei rhodesiense STIB 900 infected NMRI mouse blood at 25 mg/kg, ip bid administered for 4 consecutive days starting 3 days post infection measured at 4 hrs post last dose. In kind it is ADME, organism-based. The settings on record: read-out: Drug uptake.
A short description of series [6]: Drug uptake in bloodstream form of Trypanosoma brucei rhodesiense STIB 900 infected NMRI mouse blood at 25 mg/kg, ip bid administered for 4 consecutive days starting 3 days post infection measured at 1 hr post last dose. In kind it is ADME, organism-based. The settings on record: read-out: Drug uptake.
In a further series the target is Cathepsin B (Homo sapiens, UniProt P07858). Nature of the series: Inhibition of human cathepsin B.
The next series deals with Cytochrome P450 2D6 (Homo sapiens, UniProt P10635). As to the kind of experiment: Inhibition of CYP2D6 in human liver microsomes using AMMC as substrate by fluorescence assay. It counts as ADME.
Series [7] in a line: Solubility of the compound at pH 6.5 by LYSA. In kind it is physicochemical. The settings on record: buffer. The procedure, abridged: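 Lyophilisation solubility assay at pH 6.5.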
The nature of series [8]: Half life in C57BL/6J mouse administered via iv as bolus dose by LC-MS/MS analysis. It counts as ADME, organism-based. The settings on record: in vivo. In short, it runs like this: as §2
In another series the test system is MDR1. As to the kind of experiment: Efflux ratio of permeability across pig LLC-PK1 cells expressing human MDR1 at 1 uM after 3.5 hrs by LC-MS/MS analysis. It counts as ADME, cell-based, Sus scrofa. The procedure, abridged:
(§3)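 Porcine kidney LLC-PK1 cells stably transfected with human ABCB1 (MDR1) or mouse Abcb1a (Mdr1a). Cells were grown with 10% FCS and 100 ng/mL colchicine and seeded on permeable inserts, then assayed on day 4. Compound was added at 1 μM to the apical or basolateral side, and transport was run in both directions in triplicate at 37 °C, 5% CO2. Donor and receiver were sampled at 3.5 h and quantified by LC–MS/MS. Lucifer yellow was used as the monolayer tightness control.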

Series [9] in a line: Plasma concentration in rat at 3 mg/kg administered via infusion over 30 mins. The settings on record: iv. It counts as ADME, organism-based. In short, it runs like this:
as §1

For series [10], the system named is Trypanosoma brucei rhodesiense. As to the kind of experiment: Antitrypanosomal activity against bloodstream form of Trypanosoma brucei rhodesiense STIB 900 infected in NMRI mouse assessed as days required to prevent relapse of trypanosome at 25 mg/kg, ip bid administered for 4 consecutive days starting 3 days post infection. It counts as functional. In short, it runs like this:
(§4)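 Mice infected with T. b. rhodesiense STIB900 (acute model); dosing from day 3 post-infection on four consecutive days, 25 mg kg⁻¹ i.p. twice daily, 0.1 mL/10 g; three infected-untreated controls; parasitaemia monitored by tail-snip blood smears twice weekly for two weeks, then weekly to day 60; relapse day recorded post-infection.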

The target of another series is Rhodesain (Trypanosoma brucei rhodesiense, UniProt Q95PM0). Nature of the series: Inhibition of Trypanosoma brucei rhodesiense rhodesain using Cbz-Phe-Arg-AMC as substrate by fluorimetric method. The procedure, abridged: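 Fluorescence-based protease assay. IC50 was converted to Ki by the Cheng-Prusoff equation. Values are the average of two measurements, each run in duplicate.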

Series [11] in a line: Octanol-water intrinsic distribution co-efficient, log D of the compound at 100 uM at pH 7.4 after 16 to 22 hrs by CAMDIS assay. In kind it is physicochemical. The procedure, abridged:
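Distribution between octanol and aqueous buffer at pH 7.4, CAMDIS carrier-mediated system.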

For series [12], the system named is Trypanosoma brucei brucei. Nature of the series: Antitrypanosomal activity against Trypanosoma brucei brucei TC 221 assessed as parasite growth inhibition after 72 hrs by Alamar blue assay. In kind it is functional. The note with it: TC 221, 72 h.
Series [13] is described as follows: Ratio of drug level in brain to plasma in C57BL/6J mouse administered via iv as bolus dose by LC-MS/MS analysis.
A further series has as its target Procathepsin L (Homo sapiens, UniProt P07711). Nature of the series: Inhibition of human CatL using Cbz-Phe-Arg-AMC as substrate measured over 30 mins by fluorimetric method.
A further series addresses Cytochrome P450 2C9 (Homo sapiens, UniProt P11712). As to the kind of experiment: Inhibition of CYP2C9 in human liver microsomes using MFC as substrate by fluorescence assay.
Series [14] is described as follows: Drug uptake in bloodstream form of Trypanosoma brucei rhodesiense STIB 900 infected NMRI mouse blood at 25 mg/kg, ip bid administered for 4 consecutive days starting 3 days post infection measured at 16 hrs post last dose. It counts as ADME, organism-based. The settings on record: read-out: Drug uptake.
Series [15] in a line: Clearance in C57BL/6J mouse administered via iv as bolus dose by LC-MS/MS analysis. In kind it is ADME, organism-based. The settings on record: in vivo. In short, it runs like this: as §2
Series [16] is described as follows: Ratio of drug level in rat CSF to plasma at 3 mg/kg administered via infusion over 30 mins. The settings on record: iv.
The nature of series [17]: Effective permeability of the compound after 15 hrs by PAMPA. The note with it: read-out: Peff. In kind it is physicochemical.
In another series the target is Cytochrome P450 3A4 (Homo sapiens, UniProt P08684). As to the kind of experiment: Inhibition of CYP3A4 in human liver microsomes using DBF as substrate by fluorescence assay. It counts as ADME.
The nature of series [18]: Ratio of drug level in rat brain to plasma at 3 mg/kg administered via infusion over 30 mins. The note with it: iv.
Another series deals with Mdr1a. As to the kind of experiment: Efflux ratio of permeability across pig LLC-PK1 cells expressing mouse Mdr1a at 1 uM after 3.5 hrs by LC-MS/MS analysis. In kind it is ADME, cell-based, Sus scrofa. The procedure, abridged: as §3
In series [19] the test system is Trypanosoma brucei rhodesiense. As to the kind of experiment: Antitrypanosomal activity against bloodstream form of Trypanosoma brucei rhodesiense STIB 900 infected in NMRI mouse assessed as mouse survival at 25 mg/kg, ip bid administered for 4 consecutive days starting 3 days post infection (reference value: 13 days). It counts as functional. The procedure, abridged: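 T. b. rhodesiense STIB900 acute mouse infection model. Dosing was 25 mg/kg i.p. twice daily for 4 consecutive days, starting 3 days post-infection, at 0.1 mL/10 g. Three infected mice served as untreated controls without vehicle. Parasitaemia was followed by tail-blood smears twice weekly for two weeks, then weekly to day 60. Relapse day and mean survival days were recorded.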

Series [20] concerns Trypanosoma brucei rhodesiense. As to the kind of experiment: Antitrypanosomal activity against bloodstream form of Trypanosoma brucei rhodesiense STIB 900 infected in NMRI mouse assessed as reduction of parasitemia at 25 mg/kg, ip bid administered for 4 consecutive days starting 3 days post infection measured 24 hrs post last dose. In kind it is functional, organism-based. In short, it runs like this:
as §4

For series [21], the target named is Rhodesain (Trypanosoma brucei rhodesiense) (UniProt Q95PM0). Nature of the series: Inhibition of Trypanosoma brucei rhodesiense rhodesain at 20 uM using Cbz-Phe-Arg-AMC as substrate by fluorimetric method relative to control.
The subject of another series is L6. Nature of the series: Cytotoxicity against rat L6 cells after 72 hrs by Alamar blue assay. It counts as cell-based. The settings on record: Rattus norvegicus, L6, 72 h. The procedure, abridged:
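Rat skeletal myoblast L6 cells, growth inhibition; IC50 as average of at least 2 measurements.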

For series [22], the system named is Trypanosoma brucei rhodesiense. As to the kind of experiment: Antitrypanosomal activity against bloodstream form of Trypanosoma brucei rhodesiense STIB 900 assessed as parasite growth inhibition after 72 hrs by Alamar blue assay. The settings on record: Trypanosoma brucei, STIB 900, 72 h. In kind it is functional. The procedure, abridged: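 T. b. rhodesiense STIB900 bloodstream trypomastigotes; cell-growth inhibition read by Alamar blue; IC50 as average of at least 2 measurements.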

Converted amounts (≈) assume the structure as drawn. The source made the active and inactive calls. The rule behind the calls is not given here.

Sequence of Procathepsin L (P07711 whole entry): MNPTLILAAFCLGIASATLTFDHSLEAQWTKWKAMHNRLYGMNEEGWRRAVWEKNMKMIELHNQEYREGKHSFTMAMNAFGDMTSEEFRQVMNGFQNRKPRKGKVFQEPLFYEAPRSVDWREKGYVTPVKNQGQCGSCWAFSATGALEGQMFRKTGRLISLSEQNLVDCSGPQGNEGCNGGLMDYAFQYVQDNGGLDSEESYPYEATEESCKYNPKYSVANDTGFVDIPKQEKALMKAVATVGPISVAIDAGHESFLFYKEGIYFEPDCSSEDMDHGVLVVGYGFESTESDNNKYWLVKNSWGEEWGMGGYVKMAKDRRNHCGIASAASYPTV
Sequence of Rhodesain (Q95PM0 whole entry): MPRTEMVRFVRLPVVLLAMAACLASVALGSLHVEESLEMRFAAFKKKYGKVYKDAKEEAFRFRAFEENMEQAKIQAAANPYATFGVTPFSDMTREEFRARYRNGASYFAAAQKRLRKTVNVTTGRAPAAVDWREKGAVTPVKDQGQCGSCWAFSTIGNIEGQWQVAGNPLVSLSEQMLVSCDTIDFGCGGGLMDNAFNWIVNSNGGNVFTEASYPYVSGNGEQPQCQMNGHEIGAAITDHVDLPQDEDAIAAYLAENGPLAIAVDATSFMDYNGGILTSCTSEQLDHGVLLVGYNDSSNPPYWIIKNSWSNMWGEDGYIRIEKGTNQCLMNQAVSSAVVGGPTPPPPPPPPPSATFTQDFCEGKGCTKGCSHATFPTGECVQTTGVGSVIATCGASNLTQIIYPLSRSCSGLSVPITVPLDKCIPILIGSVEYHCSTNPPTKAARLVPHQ
Sequence of Cytochrome P450 3A4 (P08684 whole entry, the tested form may be a part): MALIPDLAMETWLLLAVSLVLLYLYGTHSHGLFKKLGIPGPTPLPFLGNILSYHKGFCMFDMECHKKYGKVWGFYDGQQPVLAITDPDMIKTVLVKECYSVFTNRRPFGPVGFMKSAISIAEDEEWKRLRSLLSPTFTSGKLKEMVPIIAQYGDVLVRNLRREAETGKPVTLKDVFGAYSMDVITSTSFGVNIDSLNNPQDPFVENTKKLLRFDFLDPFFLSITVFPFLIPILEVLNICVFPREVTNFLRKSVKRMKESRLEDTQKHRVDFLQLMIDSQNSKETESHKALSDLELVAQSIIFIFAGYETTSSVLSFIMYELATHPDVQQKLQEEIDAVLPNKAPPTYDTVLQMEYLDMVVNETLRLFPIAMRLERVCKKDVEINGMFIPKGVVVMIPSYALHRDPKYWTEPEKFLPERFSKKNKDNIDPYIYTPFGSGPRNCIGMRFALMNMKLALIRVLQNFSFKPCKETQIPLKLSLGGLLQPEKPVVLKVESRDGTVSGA
Sequence of Cathepsin S (P25774 whole entry): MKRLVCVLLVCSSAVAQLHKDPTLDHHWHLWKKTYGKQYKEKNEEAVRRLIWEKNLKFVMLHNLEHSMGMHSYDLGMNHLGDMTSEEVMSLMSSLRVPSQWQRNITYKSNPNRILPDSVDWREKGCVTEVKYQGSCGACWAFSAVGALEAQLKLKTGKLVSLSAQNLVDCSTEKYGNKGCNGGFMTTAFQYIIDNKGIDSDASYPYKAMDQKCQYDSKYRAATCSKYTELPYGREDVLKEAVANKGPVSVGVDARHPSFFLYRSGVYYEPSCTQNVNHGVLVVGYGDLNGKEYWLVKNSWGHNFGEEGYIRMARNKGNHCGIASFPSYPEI
Sequence of Rhodesain (Trypanosoma brucei rhodesiense) (Q95PM0 1-450): as the sequence (Q95PM0 whole entry) above
Sequence of Cytochrome P450 2D6 (P10635 whole entry): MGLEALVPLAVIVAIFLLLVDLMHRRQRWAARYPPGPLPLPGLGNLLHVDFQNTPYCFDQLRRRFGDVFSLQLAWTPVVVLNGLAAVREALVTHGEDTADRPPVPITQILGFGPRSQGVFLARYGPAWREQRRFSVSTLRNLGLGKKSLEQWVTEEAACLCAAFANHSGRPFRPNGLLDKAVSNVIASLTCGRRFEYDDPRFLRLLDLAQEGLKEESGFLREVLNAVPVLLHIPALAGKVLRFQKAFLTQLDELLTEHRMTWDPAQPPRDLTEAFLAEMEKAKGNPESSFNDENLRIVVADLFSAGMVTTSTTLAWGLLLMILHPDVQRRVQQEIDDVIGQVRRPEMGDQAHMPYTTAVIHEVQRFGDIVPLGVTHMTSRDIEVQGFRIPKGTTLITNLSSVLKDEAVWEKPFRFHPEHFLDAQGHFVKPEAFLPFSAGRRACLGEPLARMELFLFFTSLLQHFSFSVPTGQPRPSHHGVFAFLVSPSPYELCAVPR
Sequence of Cytochrome P450 2C9 (P11712 whole entry): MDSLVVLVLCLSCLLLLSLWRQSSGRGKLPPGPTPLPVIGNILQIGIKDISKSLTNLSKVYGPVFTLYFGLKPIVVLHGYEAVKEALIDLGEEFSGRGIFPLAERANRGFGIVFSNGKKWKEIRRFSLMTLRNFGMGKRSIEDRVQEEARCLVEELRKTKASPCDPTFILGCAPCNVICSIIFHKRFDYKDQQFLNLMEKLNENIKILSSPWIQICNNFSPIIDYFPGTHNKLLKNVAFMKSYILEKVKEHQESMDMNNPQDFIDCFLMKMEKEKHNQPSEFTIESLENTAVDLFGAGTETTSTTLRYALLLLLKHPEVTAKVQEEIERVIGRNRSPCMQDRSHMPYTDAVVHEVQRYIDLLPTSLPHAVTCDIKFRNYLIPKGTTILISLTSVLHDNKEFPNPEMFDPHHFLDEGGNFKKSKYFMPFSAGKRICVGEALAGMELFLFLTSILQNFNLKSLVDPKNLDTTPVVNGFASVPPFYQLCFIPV

`N#CC1(NC(=O)[C@@H]2Cc3ccc(c(Cl)c3)OCCCCOc3cc(C(F)(F)F)ccc3C(=O)N2)CC1`: the results for the concentration at 0.5 h in series [1], in series [2] and in [9] were 2.3 ng/mL, 256 ng/g and 404 ng/mL, respectively. Further, the half-maximal inhibitory concentration (IC50) on Cathepsin K was at least 25000 nM; against Cathepsin L2 it was 1040 nM; in series [4] it was 10 nM; on Cathepsin S, 2700 nM; at Cathepsin B it was 9000 nM; at Cytochrome P450 2D6 it was 11000 nM. For the same compound, the concentration for half-maximal inhibition (IC50) in series [12] is 4 nM; on Cytochrome P450 2C9, 16000 nM; at Cytochrome P450 3A4, 43000 nM. In [3], the Vd worked out at 7.2 L/kg. The concentration at 4 h in [5] worked out at 15.1 ng/mL. The concentration at 1 h in series [6] amounted to 237 ng/mL. Also, the concentration in solution in series [7] (solubility) came to 12 µg/mL (≈ 23 µM). Further, the half-life in series [8] was 2.7 h. For the same compound, the efflux ratio at 3.5 h, 1 µM with MDR1 turned out to be 26; in the series with Mdr1a, 53. The Time in series [10] turned out to be 10.2 days. Also, the inhibition constant Ki at Rhodesain was 11 nM; at Procathepsin L, 10 nM. Moreover, the logD at 100 µM in series [11] turned out to be 3.7. The Kp in series [13] is below 0.5. Besides, the concentration at 16 h in [14] came out at 4.8 ng/mL. Besides, in series [15], the clearance worked out at 79 mL/min/kg. The values for the Kp at 0.5 h in series [16] and in series [18] were 0.006 and 0.7, respectively. Besides, the Papp at 15 h in [17] came out at 0.4 ×10⁻⁶ cm/s. Also, the Survival in series [19] was found to be 16.3 days. In series [20], the result was Active.
With `N#CC1(NC(=O)[C@@H]2Cc3ccc(c(Cl)c3)OCCCCOc3cc4c(cc3C(=O)N2)CCCC4)CC1`, the efflux ratio at 3.5 h, 1 µM in the series on MDR1 was 26; with Mdr1a, 38. Moreover, the Ki on Rhodesain turned out to be 26 nM; at Procathepsin L it was 3 nM. Moreover, the IC50 in series [12] is 1 nM.
As to `CSc1ccc2c(c1)C(=O)N[C@H](C(=O)NC1(C#N)CC1)Cc1ccc(c(Cl)c1)OC/C=C/CO2`, the concentration at 4 h in series [5] amounted to 66.4 ng/mL. The concentration at 1 h in series [6] was 951 ng/mL. In addition, in series [14], the concentration at 16 h was below 10 ng/mL. Moreover, the result in series [20] was inactive.
In the case of `N#CC1(NC(=O)[C@@H]2Cc3ccc(c(-c4cc[nH]n4)c3)OCCCCOc3cc(C(F)(F)F)ccc3C(=O)N2)CC1`, in [21], the inhibition stood at 45%. Affinity at Procathepsin L was put at a Ki of 1360 nM. For the same compound, the IC50 is above 100000 nM with L6 and 140 nM in series [22].
